# Measurements gathered from unrelated publications.
# Compare with care: the assays were run in different laboratories.
# Cell line: HepG2
# Read-out: cell growth or viability
Compound,test,setting,quantity,result
COc1ccc(NC(=O)c2c(Nc3ccccc3)sc(C#N)c2NC(=O)CNc2ccc(C)cc2)cc1,SRB,"100 µM, 48 h",viability,62.3%
CN(C)C/C=N/NC(=O)Nc1cc2c(Nc3ccc(F)c(Cl)c3)ncnc2cc1O[C@H]1CCOC1,MTT,72 h,IC50,3.08 µM
O=C(CN1C(=O)/C(=C/c2ccccn2)SC1=S)Nc1ccccc1,MTT,10 µM,inhibition,10.2%
COc1ccc(NC(=O)c2c(Nc3ccccc3)sc(C#N)c2NC(=O)CNc2ccc(OC)c(OC)c2)cc1,SRB,"10 µM, 48 h",viability,71.4%
Cc1cc(=O)oc2ccc(-c3cc(-c4ccc(Cl)cc4)nc(N)n3)c(O)c12,MTT,"32 µg/mL, 72 h",inhibition,65%
COc1ccc(NC(=O)c2c(Nc3ccccc3)sc(C(=O)NN=Cc3ccc(Br)cc3)c2NC(C)=O)cc1,SRB,"10 nM, 48 h",viability,92.7%
COc1cccc(NC(=O)CN2C(=O)/C(=C/c3ccccc3)SC2=S)c1,MTT,10 µM,inhibition,11.8%
Cc1ccc2nc(-c3ccc(Cl)c(Cl)c3)n(Cc3ccccc3)c2c1,MTT,,IC50,> 100 µM
CC(=O)Nc1cccc(-n2c(=O)n(C3CC3)c(=O)c3c(Nc4ccc(I)cc4F)n(C)c(=O)c(C)c32)c1,resazurin,"390 pM, 72 h",viability,103%
Cc1cc(=O)oc2ccc(-c3cc(-c4ccc(Br)cc4)nc(N)n3)c(O)c12,MTT,"128 µg/mL, 72 h",inhibition,20%
CC(C)(CO)Cn1nc(-c2ccc3cc(OC4CC4)ccc3c2)c2c(N)ncnc21,,,GI50,> 10 µM
C=CCn1c(-c2ccc(Cl)cc2)nc2ccccc21,MTT,,IC50,58.9 µM
COc1ccc(NC(=O)c2c(Nc3ccccc3)sc(C#N)c2NC(=O)CNc2ccccc2)cc1,SRB,"10 µM, 48 h",viability,90.4%
Cc1cc(Nc2ccc(C(=O)N/N=C/c3ccc(N(C)C)cc3)cc2)c2cccc(O)c2n1,MTT,20 µM,inhibition,40.8%
COc1ccc(NC(=O)c2c(Nc3ccccc3)sc(C(=O)NN=Cc3cc(OC)c(OC)c(OC)c3)c2NC(C)=O)cc1,SRB,"0.1 µM, 48 h",viability,76.5%
CCNC(=O)c1cn(CC)c2cc(N3CCC(C)CC3)c(F)cc2c1=O,ATP luminescence,48 h,EC50,> 40 µM
COc1ccc(NC(=O)c2c(Nc3ccccc3)sc(C#N)c2NC(=O)CNc2ccccc2[N+](=O)[O-])cc1,SRB,"0.1 µM, 48 h",viability,88.3%
COc1cccc(NC(=O)CN2C(=O)/C(=C/c3ccco3)SC2=S)c1,MTT,10 µM,inhibition,5.43%
Cc1cc(=O)oc2ccc(-c3cc(-c4cccs4)nc(N)n3)c(O)c12,MTT,"2 µg/mL, 72 h",inhibition,0%
CCOC(=O)c1ccc(-n2c(C)cc(/C=C/c3ccc(OCC)cc3)c(C#N)c2=O)cc1,MTT,"12.5 µM, 24 h",viability,90.3%
Cc1cc(=O)oc2ccc(-c3cc(-c4ccccc4)nc(N)n3)c(O)c12,MTT,"128 µg/mL, 72 h",inhibition,20%
COc1cc2c(c(OC)c1OC)-c1ccc(OC)c(=O)cc1[C@@H](NC(C)=O)CC2,MTT,10 µM,inhibition,56.4%
CCn1cc(-c2nc(C)no2)c(=O)c2cc(F)c(N3CCCCCC3)cc21,ATP luminescence,48 h,EC50,> 40 µM
Clc1ccc(-c2nc3ccccc3n2Cc2ccccc2)cc1Cl,MTT,,IC50,49.9 µM
CCOC(=O)c1ccc(NC(=O)C2=C3C(=Nc4ccccc43)NC2=O)cc1,MTT,"3.125 µM, 24 h",viability,100%
Cc1ccc2nc(-c3ccc([N+](=O)[O-])cc3)n(Cc3ccccc3Cl)c2c1,MTT,,IC50,34.3 µM
CCOC(=O)c1ccc(-n2c(N)c(C#N)c(CC#N)c(C#N)c2=O)cc1,MTT,"100 µM, 24 h",viability,24.5%
Cc1ccc2nc(-c3ccc([N+](=O)[O-])cc3)n(Cc3ccc(Cl)cc3)c2c1,MTT,,IC50,5.53 µM
Cc1cc(Nc2ccc(C(=O)N/N=C/c3cccs3)cc2)c2cccc(O)c2n1,MTT,20 µM,inhibition,49%
CCOC(=O)c1ccc(N2C(N)=C(C#N)C3(C(=O)Nc4ccccc43)C(C#N)=C2O)cc1 (stereo not drawn),MTT,"25 µM, 24 h",viability,23.5%
COc1ccc(-c2cc(-c3ccc4oc(=O)cc(C)c4c3O)nc(N)n2)cc1,MTT,"32 µg/mL, 72 h",inhibition,15%
CCOC(=O)c1ccc(-n2c(-c3ccc(C)cc3)cc(-c3ccc(O)cc3)c(C#N)c2=O)cc1,MTT,"100 µM, 24 h",viability,18.3%
Cc1cc(=O)oc2ccc(-c3cc(-c4cccc(Cl)c4)nc(N)n3)c(O)c12,MTT,"2 µg/mL, 72 h",inhibition,0%
CCN(CC)C/C=N/NC(=O)Nc1cc2c(Nc3ccc(F)c(Cl)c3)ncnc2cc1OC,MTT,72 h,IC50,2.15 µM
CCn1cc(C(N)=O)c(=O)c2cc(F)c(N3CCC(C)CC3)cc21,ATP luminescence,48 h,EC50,> 40 µM
C=CCn1c(-c2ccc(OC)c(OC)c2)nc2ccccc21,MTT,,IC50,53.8 µM
O=C(CN1C(=O)/C(=C/c2ccc[nH]2)SC1=S)Nc1ccccc1,MTT,10 µM,inhibition,9.65%
CCn1cc(-c2nc(C)no2)c(=O)c2cc(F)c(N3CCC(Cc4ccccc4)CC3)cc21,ATP luminescence,48 h,EC50,> 40 µM
CN1CCN(C/C=N/NC(=O)Nc2cc3c(Nc4ccc(F)c(Cl)c4)ncnc3cc2O[C@H]2CCOC2)CC1,MTT,72 h,IC50,3.28 µM
COc1cccc(-c2nc3ccccc3[nH]2)c1,MTT,48 h,IC50,47.1 µM
CCOC(=O)c1ccc(-n2c(C)cc(/C=C/c3ccc(OC)cc3)c(C#N)c2=O)cc1,MTT,"12.5 µM, 24 h",viability,83.5%
CCOC(=O)c1cn(CC)c2cc(N3CCC(C)CC3)c(F)cc2c1=O,ATP luminescence,48 h,EC50,> 40 µM
COc1ccc(NC(=O)c2c(Nc3ccccc3)sc(C(=O)NN=Cc3ccc(Cl)cc3)c2NC(C)=O)cc1,SRB,"1 nM, 48 h",viability,100%
Cc1ccc2nc(-c3ccc4c(c3)OCO4)[nH]c2c1,MTT,48 h,IC50,79 µM
O=C(CN1C(=O)/C(=C/c2cccc([N+](=O)[O-])c2)SC1=S)Nc1ccccc1,MTT,10 µM,inhibition,24.2%
COc1cccc2c1C(=O)c1c(O)c3c(c(O)c1C2=O)C[C@@](O)(C(=O)CO)C[C@@H]3O[C@H]1C[C@H](N)[C@H](O)[C@H](C)O1,MTT,"100 µM, 24 h",viability,6.3%
O=C(CN1C(=O)/C(=C/c2cccc(Br)c2)SC1=S)Nc1ccccc1,MTT,10 µM,inhibition,12.7%
COc1ccc(NC(=O)c2c(Nc3ccccc3)sc(C#N)c2NC(=O)CNc2ccc(O)cc2)cc1,SRB,"0.1 µM, 48 h",viability,85.6%
